Experimental data taken from ChEMBL document CHEMBL4765345, “Design, synthesis, and biological evaluation of dual targeting inhibitors of histone deacetylase 6/8 and bromodomain BRPF1” (Eur J Med Chem, 2020).

Tests used:
[1] = molecular target: T1, Histone deacetylase 8 (Homo sapiens, UniProt Q9BY41); experiment: Inhibition of human recombinant HDAC8 using H2N-Arg-His-Lys(Ac)-Lys(Ac)-AMC as substrate after 90 mins by fluorescence based micro plate assay
T1 sequence (Q9BY41 whole entry): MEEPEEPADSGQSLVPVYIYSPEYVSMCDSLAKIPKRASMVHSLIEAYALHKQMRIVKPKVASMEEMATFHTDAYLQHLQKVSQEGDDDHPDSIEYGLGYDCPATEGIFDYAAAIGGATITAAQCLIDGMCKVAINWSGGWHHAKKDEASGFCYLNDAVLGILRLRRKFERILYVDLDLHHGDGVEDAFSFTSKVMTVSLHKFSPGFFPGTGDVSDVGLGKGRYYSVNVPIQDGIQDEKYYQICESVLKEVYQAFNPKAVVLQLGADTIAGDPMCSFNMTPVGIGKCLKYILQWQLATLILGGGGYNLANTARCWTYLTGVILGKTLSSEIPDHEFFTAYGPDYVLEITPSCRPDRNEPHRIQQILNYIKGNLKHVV

[2] = molecular target: T2, Protein deacetylase HDAC6 (Homo sapiens) (UniProt Q9UBN7); experiment: Inhibition of recombinant human HDAC6 at 10 uM using Z-(Ac)Lys-AMC as substrate after 90 mins by fluorescence based micro plate assay
T2 sequence (whole entry): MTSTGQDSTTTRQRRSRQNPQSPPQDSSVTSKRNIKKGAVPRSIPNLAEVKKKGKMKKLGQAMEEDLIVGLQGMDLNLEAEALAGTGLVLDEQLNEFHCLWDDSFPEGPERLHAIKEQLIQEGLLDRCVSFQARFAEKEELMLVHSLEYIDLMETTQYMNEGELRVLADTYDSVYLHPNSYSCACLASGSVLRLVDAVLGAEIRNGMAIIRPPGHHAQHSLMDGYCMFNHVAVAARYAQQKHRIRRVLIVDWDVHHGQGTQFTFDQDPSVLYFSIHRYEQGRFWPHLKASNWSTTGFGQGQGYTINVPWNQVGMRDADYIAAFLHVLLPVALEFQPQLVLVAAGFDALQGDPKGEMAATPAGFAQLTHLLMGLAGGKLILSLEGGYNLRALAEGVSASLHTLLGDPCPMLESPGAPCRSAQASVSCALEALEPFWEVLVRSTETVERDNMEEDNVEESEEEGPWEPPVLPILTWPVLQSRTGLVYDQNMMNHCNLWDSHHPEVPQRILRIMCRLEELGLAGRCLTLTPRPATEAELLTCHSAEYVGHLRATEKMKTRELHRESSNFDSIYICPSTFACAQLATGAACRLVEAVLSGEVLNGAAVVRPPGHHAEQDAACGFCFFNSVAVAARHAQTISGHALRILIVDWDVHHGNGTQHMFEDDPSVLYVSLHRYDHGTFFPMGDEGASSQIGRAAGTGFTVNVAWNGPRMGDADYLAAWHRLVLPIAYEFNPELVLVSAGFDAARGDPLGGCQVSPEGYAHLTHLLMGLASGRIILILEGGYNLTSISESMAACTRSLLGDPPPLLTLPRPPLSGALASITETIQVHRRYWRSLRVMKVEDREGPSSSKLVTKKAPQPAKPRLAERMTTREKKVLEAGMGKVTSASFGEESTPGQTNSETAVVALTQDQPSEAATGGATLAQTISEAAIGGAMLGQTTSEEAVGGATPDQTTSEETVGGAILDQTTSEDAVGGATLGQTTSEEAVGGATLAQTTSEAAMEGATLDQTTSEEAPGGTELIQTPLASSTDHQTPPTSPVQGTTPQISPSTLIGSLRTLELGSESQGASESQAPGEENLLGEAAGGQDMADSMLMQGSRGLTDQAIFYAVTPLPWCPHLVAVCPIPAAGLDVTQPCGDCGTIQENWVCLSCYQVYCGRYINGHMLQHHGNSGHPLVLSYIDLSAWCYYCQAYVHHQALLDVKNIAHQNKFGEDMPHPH
How it was run: (§1)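 Recombinant human HDAC1 or HDAC6 incubated 90 min at 37 °C with 10.5 μM ZMAL (Z-(Ac)Lys-AMC) and increasing inhibitor concentrations, using a homogeneous fluorescence assay. Fluorescence read at Ex 390/Em 460 nm.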

[3] = (§2) Cytotoxicity against human HEK293 assessed as reduction in cell viability incubated for 24 hrs by AlamarBlue assay; type: cell-based; details: HEK293 cells, read-out: INH
How it was run: (§3)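 HEK293 cells were grown at 37 °C under 5% CO2 in DMEM with 10% FCS and 5 mM glutamine and seeded at 1.5 x 10³ cells per well. Compound at 50 μM was added at once. After 24 h AlamarBlue was added for another 21 h, and fluorescence was read at Ex 560/Em 590 nm. Triplicates over three independent experiments.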

[4] = molecular target: T2, Protein deacetylase HDAC6 (Homo sapiens); experiment: Inhibition of recombinant human HDAC6 at 1 uM using Z-(Ac)Lys-AMC as substrate after 90 mins by fluorescence based micro plate assay; how it was run: as §1
[5] = tested on: THP-1; experiment: Antiproliferative activity against human THP-1 assessed as reduction in cell growth at 20 uM by CellTiter-non radioactive cell proliferation assay; type: functional
[6] = molecular target: T3, Peregrin (Homo sapiens, UniProt P55201); experiment: Binding affinity to BRPF1 (unknown origin) by Isothermal titration calorimetry
T3 sequence (P55201 whole entry): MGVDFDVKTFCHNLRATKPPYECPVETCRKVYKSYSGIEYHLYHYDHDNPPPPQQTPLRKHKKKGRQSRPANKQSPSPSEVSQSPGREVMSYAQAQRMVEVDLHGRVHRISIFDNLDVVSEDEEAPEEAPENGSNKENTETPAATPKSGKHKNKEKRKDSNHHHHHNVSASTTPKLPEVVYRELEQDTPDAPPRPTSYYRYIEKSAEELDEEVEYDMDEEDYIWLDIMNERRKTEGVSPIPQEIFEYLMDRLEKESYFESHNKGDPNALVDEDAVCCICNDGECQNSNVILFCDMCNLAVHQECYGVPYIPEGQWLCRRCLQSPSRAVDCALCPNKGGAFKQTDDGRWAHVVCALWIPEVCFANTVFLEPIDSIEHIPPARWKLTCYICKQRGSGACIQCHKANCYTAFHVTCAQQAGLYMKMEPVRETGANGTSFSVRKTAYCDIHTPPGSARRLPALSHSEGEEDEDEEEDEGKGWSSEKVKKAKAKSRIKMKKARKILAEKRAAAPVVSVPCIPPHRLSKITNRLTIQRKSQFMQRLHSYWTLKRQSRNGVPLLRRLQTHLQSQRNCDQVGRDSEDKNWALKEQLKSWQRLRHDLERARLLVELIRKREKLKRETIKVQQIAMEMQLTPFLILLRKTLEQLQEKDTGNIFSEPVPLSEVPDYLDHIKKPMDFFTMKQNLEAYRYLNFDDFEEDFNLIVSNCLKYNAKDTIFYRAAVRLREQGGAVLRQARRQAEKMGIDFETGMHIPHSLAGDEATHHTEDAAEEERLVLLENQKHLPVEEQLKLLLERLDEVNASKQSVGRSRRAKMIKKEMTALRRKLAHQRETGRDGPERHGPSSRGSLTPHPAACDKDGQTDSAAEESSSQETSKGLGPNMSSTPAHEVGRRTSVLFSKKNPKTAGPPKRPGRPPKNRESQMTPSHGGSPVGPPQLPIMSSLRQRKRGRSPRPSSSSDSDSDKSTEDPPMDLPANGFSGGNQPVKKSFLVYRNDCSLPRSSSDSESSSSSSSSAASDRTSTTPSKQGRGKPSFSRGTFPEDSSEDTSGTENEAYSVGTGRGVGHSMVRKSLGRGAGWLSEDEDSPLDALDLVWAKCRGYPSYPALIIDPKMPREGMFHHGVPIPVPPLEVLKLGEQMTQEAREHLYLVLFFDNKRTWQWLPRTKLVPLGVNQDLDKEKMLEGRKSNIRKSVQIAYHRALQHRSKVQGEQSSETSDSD
How it was run: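 Isothermal titration calorimetry with recombinant BRPF1 (200–400 μM) in the injection syringe titrated into ligand (20–40 μM) in the sample cell. Kd was fitted from the titrations and reported with its P99 interval.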

[7] = tested on: HL-60; experiment: Antiproliferative activity against human HL60 assessed as reduction in cell growth at 4 uM by CellTiter-non radioactive cell proliferation assay; type: functional
How it was run: (§4)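 HL60 cells plated at 5000 per well and given inhibitor or DMSO vehicle immediately. Compounds diluted from 200x DMSO stocks; three replicates per concentration. Growth read by CellTiter 96 Aqueous (MTS) assay. GI50 is the concentration cutting metabolically active cells by 50% versus DMSO control, taken from absorbance against log concentration.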

[8] = molecular target: Histone deacetylase 1 (Homo sapiens, UniProt Q13547); experiment: Inhibition of recombinant human HDAC1 using Z-(Ac)Lys-AMC as substrate after 90 mins by fluorescence based micro plate assay; how it was run: as §1
[9] = tested on: HL-60; experiment: Antiproliferative activity against human HL60 assessed as reduction in cell growth at 20 uM by CellTiter-non radioactive cell proliferation assay; type: functional
[10] = tested on: HL-60; experiment: Antiproliferative activity against human HL60 assessed as reduction in cell growth at 100 uM by CellTiter-non radioactive cell proliferation assay; type: functional
[11] = tested on: THP-1; experiment: Antiproliferative activity against human THP-1 assessed as reduction in cell growth at 100 uM by CellTiter-non radioactive cell proliferation assay; type: functional
[12] = tested on: THP-1; experiment: Antiproliferative activity against human THP-1 assessed as reduction in cell growth at 1 uM by CellTiter-non radioactive cell proliferation assay; type: functional
[13] = tested on: HL-60; experiment: Antiproliferative activity against human HL60 assessed as reduction in cell growth at 1 uM by CellTiter-non radioactive cell proliferation assay; type: functional
[14] = tested on: HL-60; experiment: Antiproliferative activity against human HL60 assessed as reduction in cell growth at 50 uM by CellTiter-non radioactive cell proliferation assay; type: functional; how it was run: as §4
[15] = Chemical stability of the compound in standard cellular assay conditions measured after 4 days; type: physicochemical; details: 96 h; time 4 day
How it was run: (§5)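 Compounds were incubated at 37 °C in DMEM (cellular assay conditions) or in PBS pH 7.4 (in vitro assay conditions) for various times up to 4 days. The parent compound and any hydrolysis products were detected and quantified by HPLC.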

[16] = Stability of the compound in phosphate buffer at pH 7.4 measured after 4 days; type: physicochemical; details: pH 7.4, 96 h, time 4 day; how it was run: as §5
[17] = molecular target: T4, Protein deacetylase HDAC6 (Homo sapiens, UniProt Q9UBN7); experiment: Inhibition of recombinant human HDAC6 using Z-(Ac)Lys-AMC as substrate after 90 mins by fluorescence based micro plate assay; how it was run: as §1
T4 sequence (Q9UBN7 whole entry): T2 sequence (whole entry)

[18] = Inhibition of HDAC (unknown origin); design: species or system Homo sapiens
[19] = tested on: HEK293; experiment: as §2; type: cell-based; details: hek293, 24 h; how it was run: as §3
[20] = tested on: THP-1; experiment: Antiproliferative activity against human THP-1 assessed as reduction in cell growth at 4 uM by CellTiter-non radioactive cell proliferation assay; type: functional
[21] = tested on: THP-1 (Homo sapiens); experiment: Antiproliferative activity against human THP-1 assessed as reduction in metabolically active cells by CellTiter-non radioactive cell proliferation assay

Chain of Histone deacetylase 1 (Q13547 whole entry): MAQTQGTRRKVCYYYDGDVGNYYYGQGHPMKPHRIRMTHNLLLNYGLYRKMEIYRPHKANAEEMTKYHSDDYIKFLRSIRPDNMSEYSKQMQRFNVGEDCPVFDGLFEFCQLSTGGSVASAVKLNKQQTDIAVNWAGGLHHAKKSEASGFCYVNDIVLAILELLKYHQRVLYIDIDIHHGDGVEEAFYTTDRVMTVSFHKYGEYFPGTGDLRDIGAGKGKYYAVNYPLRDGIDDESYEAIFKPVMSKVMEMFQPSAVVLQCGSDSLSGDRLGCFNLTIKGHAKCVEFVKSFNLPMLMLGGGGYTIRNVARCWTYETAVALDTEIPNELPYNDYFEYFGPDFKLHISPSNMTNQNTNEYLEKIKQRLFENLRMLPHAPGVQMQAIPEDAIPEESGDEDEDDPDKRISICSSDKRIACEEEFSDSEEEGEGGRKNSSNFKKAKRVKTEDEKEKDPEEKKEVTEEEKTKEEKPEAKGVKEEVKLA

IC50 [1] [nM] | Kd ([6]; read-out: Kd) [nM] | IC50 [8] [nM] | Compound | inhibition at 20 µM [5] [%] | inhibition at 4 µM [7] [%] | inhibition at 20 µM [9] [%] | inhibition at 100 µM [10] [%] | inhibition at 100 µM [11] [%] | inhibition at 1 µM [12] [%] | inhibition at 1 µM [13] [%] | also measured
956 | 4080 | 5200 | COc1ccc(C(=O)NO)cc1NCc1ccc(OCCCCC(=O)Nc2ccc3c(c2)cc(C)c(=O)n3C)cc1 | 0 | 0 | 0 | 0 | – | – | – | inhibition [2]: 68%; cytotoxicity at 24 h [3]: 15%; inhibition [4]: 50%
– | – | – | Cc1cc2cc(NC(=O)c3ccc(S(=O)(=O)Nc4ccc5c(c4)cc(C)c(=O)n5C)cc3)ccc2n(C)c1=O | 84 | – | 55 | – | 73 | 0 | 20 | inhibition at 50 µM [14]: 48%
360 | 1500 | 545 | Cc1cc2cc(NS(=O)(=O)Cc3ccc(C(=O)NO)cc3)ccc2n(C)c1=O | 8 | – | 0 | 27 | 89 | 0 | 5 | Stabilty [15]: Stable; Stabilty [16]: Stable; IC50 [17]: 152 nM
– | – | – | O=C(CCCCCCOc1ccccc1C(=O)Nc1ncnc2[nH]cnc12)NO | – | – | – | – | – | – | – | IC50 [18]: 260 nM; Kd [6]: 2700 nM
– | – | – | COC(=O)c1ccc(OC)c(S(=O)(=O)Nc2ccc3c(c2)cc(C)c(=O)n3C)c1 | 101 | 39 | 44 | 66 | 102 | – | – | Activity [19]: Non-Toxic; inhibition at 4 µM [20]: 40%; GI50 [21]: 5500 nM
